Data: ChEMBL document CHEMBL1149101, “New antibacterial agents derived from the DNA gyrase inhibitor cyclothialidine” (J Med Chem, 2004)
≈ marks a conversion by molar mass, not a printed value.

What was measured:
Staphylococcus aureus [1] = assay: Minimum inhibitory concentration against Staphylococcus aureus 887; type: functional
Procedure, shortened: (§1)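 Agar dilution per NCCLS in BB2 agar + 1% Isovitalex + 7.5% sheep blood + menadione, compound added to melted medium at 50 °C. About 10⁴ CFU/spot from diluted overnight cultures, multipoint-inoculated.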

Streptococcus pyogenes = assay: Minimum inhibitory concentration against Streptococcus pyogenes b15; details: Streptococcus pyogenes; read-out: MIC
Micrococcus luteus = assay: Minimum inhibitory concentration against Micrococcus luteus ATCC 8340; type: functional; procedure, shortened: as §1
[2] = biological target: DNA gyrase (Escherichia coli) (UniProt P0AES6+P0AES4)
Neisseria meningitidis = assay: Minimum inhibitory concentration against Neisseria meningitides 69480; type: functional; procedure, shortened: as §1
Staphylococcus aureus [3] = assay: Minimum inhibitory concentration against Staphylococcus aureus ATCC 25923; type: functional
Procedure, shortened: (§2)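 NCCLS agar dilution on Mueller–Hinton agar, compound incorporated into melted medium at 50 °C. Inoculum about 10⁴ CFU/spot from diluted overnight cultures, multipoint-applied.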

Staphylococcus aureus [4] = assay: Minimum inhibitory concentration against Staphylococcus aureus Smith; type: functional; procedure, shortened: as §2
[5] = system: Staphylococcus epidermidis; assay: Minimum inhibitory concentration against Staphylococcus epidermidis 16/2; type: functional; procedure, shortened: as §2
[6] = system: Stenotrophomonas maltophilia; assay: Minimum inhibitory concentration against Xanthomonas maltophilia AC739; type: functional; procedure, shortened: as §2
Escherichia coli = assay: Minimum inhibitory concentration against Escherichia coli 25922; type: functional; procedure, shortened: as §2
Enterococcus faecalis = assay: Minimum inhibitory concentration against Enterococcus faecalis 6; type: functional; procedure, shortened: as §2
[7] = Staphylococcus aureus, ATCC 25923, read-out: MIC
[8] = Staphylococcus aureus, read-out: MIC

SMILES | MIC (Micrococcus luteus) | MNEC [2] | MIC (Neisseria meningitidis) | also measured
COC(=O)[C@@H]1CSCc2c(O)cc(O)cc2C(=O)OCC(NC(=O)OC(C)(C)C)C(=O)N1 (stereo not given in full) | 128 µg/mL (≈ 272 µM) | 0.5 µg/mL | 128 µg/mL (≈ 272 µM) | –
Cc1c(O)cc(O)c2c1C(=O)OCC(NC(=O)OC(C)(C)C)C(=O)NCCSC2 (stereo not given) | 32 µg/mL (≈ 75 µM) | 1 µg/mL | – | –
Cc1c(O)cc(O)c2c1C(=O)OCCC(=O)NCCSC2 | > 128 µg/mL | 20 µg/mL | – | –
COc1cc(O)c2c(c1C)C(=O)O[C@H](CO)CC/C(S)=N/[C@H](c1nc(C)no1)CSC2 | – | 0.01 µg/mL | – | –
COC(=O)[C@@H]1CSCc2c(O)cc(OC)c(C)c2C(=O)OCCCC/C(S)=N/1 | – | 0.01 µg/mL | – | MIC (Streptococcus pyogenes): 1 µg/mL (≈ 2.34 µM); MIC (Staphylococcus aureus [3]): 0.5 µg/mL (≈ 1.17 µM); MIC (Staphylococcus aureus [3]; [7]): 0.5 µg/mL (≈ 1.17 µM); MIC (Staphylococcus aureus [4]): 0.25 µg/mL (≈ 0.585 µM); MIC (Staphylococcus aureus [4]; [8]): 0.25 µg/mL (≈ 0.585 µM); MIC [5]: < 0.12 µg/mL; MIC [6]: 8 µg/mL (≈ 18.7 µM); MIC (Escherichia coli): > 64 µg/mL; MIC (Enterococcus faecalis): 1 µg/mL (≈ 2.34 µM)
COc1cc(O)c2c(c1C)C(=O)OCCC/C(S)=N/[C@H](c1nc(C)no1)CSC2 | – | 0.004 µg/mL | – | –
COC(=O)[C@@H]1CSCc2c(O)ccc(C)c2C(=O)OCC(NC(=O)OC(C)(C)C)C(=O)N1 (stereo not given in full) | 32 µg/mL (≈ 68.3 µM) | 1 µg/mL | – | –
COc1cc(O)c2c(c1C)C(=O)OC[C@H](NC(=O)OC(C)(C)C)C(=O)N[C@H](C(N)=O)CSC2 | 16 µg/mL (≈ 33.1 µM) | 0.1 µg/mL | 4 µg/mL (≈ 8.27 µM) | MIC (Staphylococcus aureus [1]): > 64 µg/mL; MIC (Streptococcus pyogenes): 16 µg/mL (≈ 33.1 µM)
COC(=O)[C@@H]1CSCc2c(N)cccc2C(=O)OCC(NC(=O)[C@H](CO)NC(=O)OC(C)(C)C)C(=O)N1 (stereo not given in full) | > 128 µg/mL | > 100 µg/mL | > 128 µg/mL | –
COC(=O)[C@@H]1CSCc2c(O)cc(OC)c(C)c2C(=O)OCCCCCCCCC(=O)N1 | – | > 1 µg/mL | – | –
COC(=O)[C@@H]1CSCc2c(O)cc(OC)c(C)c2C(=O)OCCCCC/C(S)=N/1 | – | 0.5 µg/mL | – | MIC (Staphylococcus aureus [3]; [7]): 32 µg/mL (≈ 72.5 µM); MIC (Staphylococcus aureus [4]; [8]): 16 µg/mL (≈ 36.2 µM)
COC(=O)[C@@H]1CSCc2c(O)cc(OC)c(C)c2C(=O)OCCCCCC/C(S)=N/1 | – | 0.5 µg/mL | – | MIC (Staphylococcus aureus [3]; [7]): 16 µg/mL (≈ 35.1 µM); MIC (Staphylococcus aureus [4]; [8]): 16 µg/mL (≈ 35.1 µM)
COC(=O)[C@@H]1CSCc2c(O)cc(OC)c(C)c2C(=O)OCCCC(=O)N1 | – | 2 µg/mL | – | MIC (Staphylococcus aureus [3]; [7]): 64 µg/mL (≈ 161 µM); MIC (Staphylococcus aureus [4]; [8]): 32 µg/mL (≈ 80.5 µM)
COC(=O)[C@@H]1CSCc2cccc(C)c2C(=O)OCC(NC(=O)OC(C)(C)C)C(=O)N1 (stereo not given in full) | – | > 1 µg/mL | – | –
COc1cc(O)c2c(c1C)C(=O)CCCCC/C(S)=N/[C@H](c1nc(CNC(C)C)no1)CSC2.Cl | – | 0.002 µg/mL | – | –
COC(=O)[C@@H]1CSCc2c(O)cccc2C(=O)OCC(NC(=O)OC(C)(C)C)C(=O)N1 (stereo not given in full) | > 128 µg/mL | > 1 µg/mL | – | –
COC(=O)c1c(C)c(OC)cc(O)c1CSC[C@H](/N=C(/C)S)C(=O)OC | – | 0.2 µg/mL | – | MIC (Staphylococcus aureus [3]; [7]): 16 µg/mL (≈ 39.8 µM); MIC (Staphylococcus aureus [4]; [8]): 8 µg/mL (≈ 19.9 µM)
COC(=O)[C@@H]1CSCc2ccccc2C(=O)OCC(NC(=O)OC(C)(C)C)C(=O)N1 (stereo not given in full) | – | > 1 µg/mL | – | –
COC(=O)[C@@H]1CSCc2c(O)cccc2C(=O)OCC(NC(=O)[C@H](CO)NC(=O)OC(C)(C)C)C(=O)N1 (stereo not given in full) | 64 µg/mL (≈ 118 µM) | 0.4 µg/mL | 32 µg/mL (≈ 59.1 µM) | –
COc1cc(O)c2c(c1C)C(=O)O[C@H](CO)C/C(S)=N/[C@H](c1nc(C)no1)CSC2 | – | 0.01 µg/mL | – | –
COC(=O)c1c(C)c(OC)cc(O)c1CSC[C@H](NC(C)=O)C(=O)OC | – | 2 µg/mL | – | MIC (Staphylococcus aureus [3]; [7]): > 64 µg/mL; MIC (Staphylococcus aureus [4]; [8]): > 64 µg/mL
COC(=O)[C@@H]1CSCc2c(O)cc(OC)c(C)c2C(=O)OCCC/C(S)=N/1 | – | 0.4 µg/mL | – | MIC (Staphylococcus aureus [3]; [7]): 4 µg/mL (≈ 9.67 µM); MIC (Staphylococcus aureus [4]; [8]): 2 µg/mL (≈ 4.84 µM)
COC(=O)[C@@H]1CSCc2ccc(O)c(C)c2C(=O)OCC(NC(=O)OC(C)(C)C)C(=O)N1 (stereo not given in full) | > 128 µg/mL | > 100 µg/mL | – | –
COC(=O)[C@@H]1CSCc2c(O)cc(OC)c(C)c2C(=O)OCCCCCC(=O)N1 | – | 2 µg/mL | – | MIC (Staphylococcus aureus [3]; [7]): > 64 µg/mL; MIC (Staphylococcus aureus [4]; [8]): 32 µg/mL (≈ 75.2 µM)
COc1cc(O)c2c(c1C)C(=O)OC[C@H](NC(=O)OC(C)(C)C)C(=O)N[C@H](CO)CSC2 | 64 µg/mL (≈ 136 µM) | 2.5 µg/mL | 64 µg/mL (≈ 136 µM) | MIC (Staphylococcus aureus [1]): > 64 µg/mL; MIC (Streptococcus pyogenes): 64 µg/mL (≈ 136 µM)
COC(=O)[C@@H]1CSCc2c(O)cc(OC)c(C)c2C(=O)OCCCCCCCC/C(S)=N/1 | – | > 1 µg/mL | – | –
COC(=O)[C@@H]1CSCc2c(O)cc(OC)c(C)c2C(=O)OCC(=O)N1 | – | > 1 µg/mL | – | MIC (Staphylococcus aureus [3]; [7]): > 64 µg/mL; MIC (Staphylococcus aureus [4]; [8]): > 64 µg/mL
COC(=O)[C@@H]1CSCc2c(O)cc(OC)c(C)c2C(=O)OC/C(S)=N/1 | – | 0.2 µg/mL | – | MIC (Staphylococcus aureus [3]; [7]): > 64 µg/mL; MIC (Staphylococcus aureus [4]; [8]): > 64 µg/mL
COC(=O)[C@@H]1CSCc2c(O)cc(OC)c(C)c2C(=O)OCCCCCCC(=O)N1 | – | > 1 µg/mL | – | MIC (Staphylococcus aureus [3]; [7]): > 64 µg/mL; MIC (Staphylococcus aureus [4]; [8]): > 64 µg/mL
C=CCNC(=O)[C@@H]1CSCc2c(O)cc(OC)c(C)c2C(=O)OC[C@H](NC(=O)OC(C)(C)C)C(=O)N1 | 8 µg/mL (≈ 15.3 µM) | 0.1 µg/mL | 4 µg/mL (≈ 7.64 µM) | MIC (Staphylococcus aureus [1]): 16 µg/mL (≈ 30.6 µM); MIC (Streptococcus pyogenes): 16 µg/mL (≈ 30.6 µM)

Now from value to compound, other results behind:

MIC (Micrococcus luteus) | MNEC [2] | MIC (Neisseria meningitidis) | SMILES | also measured
16 µg/mL (≈ 35.1 µM) | 0.2 µg/mL | – | COC(=O)[C@@H]1CSCc2c(O)cc(O)c(C)c2C(=O)OCC(NC(=O)CCO)C(=O)N1 (stereo not given in full) | MIC (Staphylococcus aureus [1]): > 64 µg/mL; MIC (Streptococcus pyogenes): > 64 µg/mL
8 µg/mL (≈ 13.4 µM) | 0.05 µg/mL | 64 µg/mL (≈ 107 µM) | COC(=O)[C@@H]1CSCc2c(O)cc(O)c(C)c2C(=O)OCC(NC(=O)[C@@H]2C(O)CCN2C(=O)OC(C)(C)C)C(=O)N1 (stereo not given in full) | MIC (Staphylococcus aureus [1]): > 64 µg/mL; MIC (Streptococcus pyogenes): 32 µg/mL (≈ 53.5 µM)
> 64 µg/mL | 1 µg/mL | – | COC(=O)[C@@H]1CSCc2c(O)cc(O)c(C)c2C(=O)OC[C@H](N)C(=O)N1 | MIC (Staphylococcus aureus [1]): > 64 µg/mL
128 µg/mL (≈ 264 µM) | 1 µg/mL | 32 µg/mL (≈ 66 µM) | COC(=O)[C@@H]1CSCc2c(O)cc(O)c(C)c2C(=O)OC[C@@H](NC(=O)OC(C)(C)C)C(=O)N1 | –
> 128 µg/mL | > 1 µg/mL | 128 µg/mL (≈ 257 µM) | COC(=O)[C@@H]1CSCc2c(OC)cc(O)c(C)c2C(=O)OCC(NC(=O)OC(C)(C)C)C(=O)N1 (stereo not given in full) | –
> 64 µg/mL | 10 µg/mL | – | COc1cc(O)c2c(c1C)C(=O)OC[C@H](NC(=O)OC(C)(C)C)C(=O)N[C@H](C(=O)O)CSC2 | MIC (Staphylococcus aureus [1]): > 64 µg/mL; MIC (Streptococcus pyogenes): > 64 µg/mL
128 µg/mL (≈ 264 µM) | 4 µg/mL | 128 µg/mL (≈ 264 µM) | COC(=O)[C@H]1CSCc2c(O)cc(O)c(C)c2C(=O)OC[C@H](NC(=O)OC(C)(C)C)C(=O)N1 | –
16 µg/mL (≈ 43.3 µM) | 0.25 µg/mL | 32 µg/mL (≈ 86.6 µM) | COC(=O)[C@@H]1CSCc2c(O)cc(O)c(C)c2C(=O)OCCC(=O)N1 | –
16 µg/mL (≈ 40.3 µM) | 0.4 µg/mL | 8 µg/mL (≈ 20.1 µM) | COC(=O)[C@@H]1CSCc2c(O)cc(OC)c(C)c2C(=O)OC[C@H](C)C(=O)N1 | MIC (Staphylococcus aureus [1]): 16 µg/mL (≈ 40.3 µM); MIC (Streptococcus pyogenes): 16 µg/mL (≈ 40.3 µM)
64 µg/mL (≈ 110 µM) | 2.5 µg/mL | – | COC(=O)[C@@H]1CSCc2c(O)cc(O)c(C)c2C(=O)OC[C@H](NC(=O)[C@@H]2CCCN2C(=O)OC(C)(C)C)C(=O)N1 | MIC (Staphylococcus aureus [1]): > 64 µg/mL; MIC (Streptococcus pyogenes): > 64 µg/mL
128 µg/mL (≈ 214 µM) | 1 µg/mL | – | COC(=O)[C@@H]1CSCc2c(O)cc(O)c(C)c2C(=O)OCC(NC(=O)[C@H]2C(O)CCN2C(=O)OC(C)(C)C)C(=O)N1 (stereo not given in full) | MIC (Staphylococcus aureus [1]): > 64 µg/mL
64 µg/mL (≈ 161 µM) | 4 µg/mL | 64 µg/mL (≈ 161 µM) | COC(=O)[C@@H]1CSCc2c(O)cc(OC)c(C)c2C(=O)OC[C@@H](C)C(=O)N1 | MIC (Staphylococcus aureus [1]): > 64 µg/mL; MIC (Streptococcus pyogenes): > 64 µg/mL
128 µg/mL (≈ 300 µM) | 0.4 µg/mL | 32 µg/mL (≈ 75 µM) | COC(=O)[C@@H]1CSCc2c(O)cc(O)c(C)c2C(=O)OC[C@H](NC(C)=O)C(=O)N1 | MIC (Staphylococcus aureus [1]): > 64 µg/mL; MIC (Streptococcus pyogenes): > 64 µg/mL
128 µg/mL (≈ 264 µM) | 10 µg/mL | 128 µg/mL (≈ 264 µM) | COC(=O)[C@@H]1CSCc2c(O)cc(O)c(C)c2C(=O)OC[C@H](NC(=O)OC(C)(C)C)C(=O)N1 | –
